# Source: PubChem (several laboratories)
# A selection: hits, their analogues and other compounds. The true share with any hit is near 2.4%.
# TAG inh = inhibitors of triacylglycerol accumulation, primary screen, cell-based, uHTS, fluorescence, H9c2. inhibition, % at 12.5 µM. H9c2 cells, Nile Red lipid (TAG) fluorescence; cells loaded with 200 µM oleic acid. hit rate 0.66% among 230,000. AID 651582, 2012;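 active = pattern-corrected inhibition of lipid staining of at least 50% with the nuclear-stain viability signal not falling by more than 50%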;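 also: 0% = DMSO wells and 100% = triacsin C control wells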
# NTR1 agonist = agonists of human NTR1, primary screen, imaging, U2OS cells, beta-arrestin-GFP, high content; Neurotensin receptor type 1 (Homo sapiens), P30989; NTR1-U2OS beta-arrestin-GFP spot imaging, agonist mode; activation, % at 20 µM; hit rate 0.17% among 330,000;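 active = activation at or above 40% of the spot to cytoplasm intensity ratio, with at least 20 cells analyzed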;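 also: 0% = DMSO without peptide and 100% = 100 nM NTR1 peptide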
# Target sequence (P30989 whole entry, looked up): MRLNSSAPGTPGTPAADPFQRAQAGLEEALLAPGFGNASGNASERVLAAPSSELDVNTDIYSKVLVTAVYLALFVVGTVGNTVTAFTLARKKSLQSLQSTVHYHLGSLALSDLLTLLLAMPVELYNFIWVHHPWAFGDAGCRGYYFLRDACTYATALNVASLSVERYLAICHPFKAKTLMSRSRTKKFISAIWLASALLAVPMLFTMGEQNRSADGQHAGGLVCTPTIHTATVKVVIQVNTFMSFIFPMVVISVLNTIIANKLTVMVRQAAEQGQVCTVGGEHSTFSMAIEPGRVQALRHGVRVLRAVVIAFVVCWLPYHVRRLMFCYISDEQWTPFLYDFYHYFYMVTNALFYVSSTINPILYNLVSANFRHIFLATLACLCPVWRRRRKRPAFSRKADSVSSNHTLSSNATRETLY
# MC4R antag cAMP = MC4R antagonists of cAMP signaling, primary screen, cell-based, TR-FRET, antagonist arm of biased-ligand search. MC4R-expressing cells, MTII-stimulated cAMP, LANCE TR-FRET. Melanocortin receptor 4 (Homo sapiens), P32245. inhibition, % at 6.5 µM. AID 540295, 2011. hit rate 0.48% among 360,000;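 active = inhibition above its plate's cutoff, the mean of tested wells on that plate plus 3 SD, cut at about 29% in these data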;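 also: 0% = Melanotan II alone and 100% = Melanotan II plus saturating MCL0020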
#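 material = U2OS cells stably expressing human melanocortin 4 receptor (MC4R) | also added = Melanotan II challenge | dosing = single nominal compound dose of 6.5 µM | detection = TR-FRET with Eu-cAMP and labeled anti-cAMP, 671 nm | replication = singlicate | timing = compound 30 min, challenge 1 h, detection 1 h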
# aDG glyco up = activators of alpha-DG glycosylation, primary screen, uHTS, Pro5-aDG cells, AlphaScreen; alpha-DG glycosylation AlphaScreen (IIH6); 0% Pro5, 100% B10-LARGE cell signal; activation, % at 10 µM; hit rate 0.22% among 360,000;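 active = activation of at least 8% versus controls, or a plate z-score of at least 8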;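 also: Pro5 are CHO cells carrying HIG-tagged alpha-DG that lacks glycosylation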
# MC4R ag barr = MC4R agonists recruiting beta-arrestin, primary screen, cell-based, luminescence, agonist arm of biased-ligand search | Melanocortin receptor 4 (Homo sapiens), P32245 | U2OS MC4R beta-arrestin complementation; percent of melanotan II response, DMSO zero | activation, % at 8.9 µM | hit rate 0.98% among 360,000 | AID 540308, 2011;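 active = activation above a per-plate cutoff, the mean activation of sample wells on that plate plus 3 SD, cut at about 8% in these data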
# TbMetRS inhib = T. brucei MetRS inhibitors, primary screen, biochemical, luminescence. methionyl-tRNA synthetase (Trypanosoma brucei brucei). purified T. brucei MetRS, ATP depletion, Kinase-Glo luminescence. inhibition, % at 11.9 µM. hit rate 0.4% among 360,000;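 active = inhibition above a per-plate cutoff of the control wells' mean inhibition plus 3 SD, cut at about 5.5% in these data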;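 also: 0% = DMSO wells median and 100% = median of wells with control inhibitor compound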
#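 technique = Kinase-Glo luminescence, ATP depletion format | system = purified MetRS (methionyl-tRNA synthetase) enzyme from Trypanosoma brucei | timing = 15 min preincubation, 2 h reaction, all 25 °C | evaluation = percent inhibition versus plate control medians | dosing = single dose, 11.9 µM final nominal, 0.9% final DMSO | also added = substrates ATP, L-methionine and bulk Escherichia coli tRNA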
# Numbers without * were called inactive; . = no result given.
SMILES,TAG inh,NTR1 agonist,MC4R antag cAMP,aDG glyco up,MC4R ag barr,TbMetRS inhib
COc1ccc(C)c2sc(N(CCCN(C)C)C(=O)c3ccc(S(=O)(=O)N4CCc5ccccc5C4)cc3)nc12,133.6,.,-4.4,-0.5,36.7*,0.3
CCc1cc2c(-c3ccccc3)cc(=O)oc2cc1OCC(C)=O,-5.9,7.6,20.7,-0.2,3.3,0.2
CCCCCNC(=O)C1C(=O)Nc2ccccc2C(=O)N1c1c(C)cccc1C (centres undefined),.,.,.,0.2,.,-0.8
COc1ccc2c(c1)c(CC(=O)Nc1cc(C)ccc1C)c(C)n2C(=O)c1ccc(Cl)cc1,.,0.4,3.4,-0.4,-1.6,0.1
CCOC(=O)c1c(C)[nH]c(C(=O)Cn2nnc(-c3ccccc3Cl)n2)c1C,-54.5,1.9,3.6,0.2,2.0,-0.2
COc1ccc(NC(=O)c2cc(-c3sc(NC(=O)c4ccccc4)nc3C)n(CCO)n2)cc1,.,.,.,0.0,.,-0.7
COc1ccc(-c2c(C)nc(N)nc2-c2ccc(OCc3ccc(C)cc3)cc2O)cc1OC,.,8.7,3.9,-0.2,9.6*,-0.8
O=C1NC(=O)c2cc(Br)cc3cccc1c23,.,0.2,-10.0,0.4,8.9*,0.3
c1ccc(Cn2ncc3c(N4CCN(c5ccccc5)CC4)ncnc32)cc1,-23.3,.,27.9,-0.6,4.1,0.6
CCCCNC(=O)C(NC(=O)c1cccs1)C(=O)c1ccccc1 (centres undefined),.,.,.,-0.1,.,0.1
Cc1cc(C)cc(OCC(=O)Nc2nc(-c3cccnc3)cs2)c1,6.3,2.4,6.6,-0.1,9.2*,-0.3
COC1C(CO)OC(n2c3c(Cl)cccc3c3c4c(c5c6cccc(Cl)c6[nH]c5c32)C(=O)NC4=O)C(O)C1O (centres undefined),72.5*,.,4.1,-0.4,-0.4,0.0
CCC(=O)N1CCC1(C)C(=O)Nc1ccc(OC(F)F)cc1 (centres undefined),0.7,.,13.2,-0.2,0.2,-0.3
CC(=O)n1cc(Nc2ccccc2C(=O)O)c2ccccc21,-4.1,-1.7,-5.2,-0.3,-1.4,-0.8
CCCn1c(C)cc(C(=O)COC(=O)c2cc(=O)[nH]c3ccccc23)c1C,4.2,.,-4.0,0.1,8.9*,-0.3
CCn1c(SCC(=O)Nc2cc(C)on2)nc2sc3c(c2c1=O)CCCC3,.,2.2,0.1,-0.3,17.1*,-0.1
Oc1c(C=C2N=c3ccccc3=N2)sc(=S)n1-c1ccc(F)cc1,-11.6,3.4,0.8,0.1,0.0,1.5
N#Cc1ccc(-c2ccc(OCC(=O)NCCc3ccccc3)cc2)cc1,.,5.6,1.7,0.3,9.1*,-0.1
O=C(O)/C=C/c1cn(-c2ccccc2)nc1-c1ccc2c(c1)OCCO2,-5.4,-1.8,6.8,0.8,-2.8,-0.3
COc1ccc(N2C(=S)N=C(Nc3ccccc3)C23CCCCC3)cc1,-10.2,-0.3,19.6,-0.8,13.9*,0.1
CC(=O)N(C)C1=C(N2CCOCC2)C(=O)c2ccccc2C1=O,.,-1.4,-29.9,5.5*,-0.6,0.1
COC(=O)Nc1nnc(COc2cccc(C)c2)s1,.,0.2,16.7,-0.1,-1.6,-0.2
COc1ccccc1/C=C1/C(=O)N(c2ccccc2)N=C1C,.,-0.8,3.4,-0.1,-1.9,-0.6
CCOC(=O)[C@]12CCCC=C1N(CCC1=CCCCC1)C(=O)[C@H](CC(=O)NCc1ccc(OC)c(OC)c1)C2,.,.,.,0.1,.,-0.2
Cc1ccc2nc(-c3ccc(NS(=O)(=O)c4c(C)n(C)c(=O)n(C)c4=O)cc3)sc2c1,7.8,0.9,10.6,0.2,-0.8,-0.5
SMILES,TAG inh,NTR1 agonist,MC4R antag cAMP,aDG glyco up,MC4R ag barr,TbMetRS inhib
CC(=NNc1nc2ccccc2o1)c1ncccn1,50.6*,.,0.7,-0.7,-3.4,-0.5
O=S1(=O)CC(N2CCC(c3ccccc3)CC2)CN1Cc1ccc(F)cc1 (centres undefined),.,.,.,-0.1,.,-1.2
Cc1cc2c(cc1C)-n1nnnc1C(N(C)Cc1ccccc1)C(=O)N2 (centres undefined),.,.,.,-0.1,.,-0.3
CSc1cccc(NC(=O)NCc2cccc(CNC(=O)Nc3cccc(SC)c3)c2)c1,-7.4,4.7,11.9,-0.1,-2.7,-0.2
COc1cc(/C=C/c2ccc3cccc(O)c3n2)cc(Cl)c1OC,.,9.9,-17.4,2.5*,-4.6,-0.2
COC(=O)C1OC1c1cc([N+](=O)[O-])ccc1OC (centres undefined),-10.8,.,0.0,0.2,2.3,-0.6
CCCn1c(CCNc2nc(-c3cccc(Br)c3)cs2)nc2ccccc21,-6.7,.,9.1,0.0,8.4*,0.7
CCCCCc1ccc(OCCOCCn2c[n+](C)c3ccccc32)c(CCCCC)c1,.,.,-7.7,1.9,17.4*,-0.8
CCOc1ccc(CNC(=O)CCCN2C(=O)C(c3ccccc3)Oc3cccnc32)cc1 (centres undefined),.,0.3,3.4,-0.1,9.1*,-0.4
CC(=O)Nc1cc(-c2cccc(NS(C)(=O)=O)c2)cn2c(-c3ccc(F)c(Cl)c3)cnc12,-5.0,.,16.8,0.7,2.0,0.2
Clc1ccc(-n2c(SCc3nc4ccccc4[nH]3)nnc2-c2ccncc2)cc1,.,1.8,7.7,0.2,1.3,6.7*
O=C(Nc1nc(-c2ccccn2)cs1)c1ccccc1-n1cnnn1,50.7*,1.2,14.3,1.0,-0.7,-0.3
FC(F)(F)c1cccc(N2CCN(C(=S)NC3CCCC3)CC2)c1,-20.8,2.2,10.7,0.7,8.3*,-0.8
Cc1cc2nc(-c3nnnn3C3CCCCC3)c(=O)[nH]c2cc1C,.,.,.,-0.1,.,0.0
O=C(COC(=O)c1cccc(Br)c1)NC(=O)NC1CCCC1,-0.9,2.7,1.7,0.1,8.8*,-0.4
CCCN(CCC)Cc1c(C(=O)N/N=C/CCc2ccccc2)nnn1-c1nonc1N,.,2.1,8.8,-0.1,9.2*,0.0
CCC[C@@H](CN1CCC[C@H]1CN1C(N)=NC[C@@H]1Cc1ccccc1)N1C[C@@H](Cc2ccccc2)N(CCCC2CCCC2)C1=N,-10.7,-1.0,9.1,-0.4,1.6,0.4
